Key:
[1] = system: MCF7; experiment: Cytotoxicity against human MCF7 cells after 24 hrs by MTT assay; format: functional, cell-based; conditions: MCF7, 24 h
Procedure, shortened: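 MCF-7 breast cancer cells grown in RPMI 1640 with 10% heat-inactivated horse serum, 2 mM L-glutamine and antibiotics, 5% CO2, 37 °C. 2 × 10^4 cells per well exposed to increasing compound concentrations for 24 h at 37 °C. MTT added (5 mg/mL stock), 4 h, then 10% SDS overnight. OD read at 550 nm (ref 630 nm). IC50 from growth inhibition; mean ± SD, three experiments.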

[2] = Selectivity index, ratio of IC50 for human MCF7 cells to IC50 for chloroquine-sensitive Plasmodium falciparum 3D7; format: toxicity, cell-based; conditions: read-out: Ratio IC50
[3] = system: Plasmodium falciparum; experiment: Antimalarial activity against chloroquine-resistant Plasmodium falciparum Dd2 infected in erythrocytes after 48 hrs by SYBR Green 1-based fluorescence assay; format: functional, organism-based; conditions: Dd2, 48 h
[4] = Selectivity index, ratio of IC50 for human MCF7 cells to IC50 for chloroquine-resistant Plasmodium falciparum Dd2; format: toxicity, cell-based; conditions: read-out: Ratio IC50
[5] = system: Plasmodium falciparum; experiment: Antimalarial activity against chloroquine-sensitive Plasmodium falciparum 3D7 infected in erythrocytes after 48 hrs by SYBR Green 1-based fluorescence assay; format: functional, organism-based; conditions: 3D7, 48 h

Row | SMILES | IC50 [1] [µM] | selectivity ratio [2] | IC50 [3] [µM] | selectivity ratio [4] | IC50 [5] [µM]
1 | CO[C@H]1C=C2[C@@H](CC[C@H](OC(C)=O)C2(C)C)[C@]2(C)CC[C@]3(C)[C@@H]([C@H](C)C[C@H](C=C(C)C)OC(C)=O)CC[C@@]3(C)[C@H]12 [KARAVOATE B] | 68.1 | 151 | 0.5 | 126 | 0.5
2 | CCC(=O)O[C@@H](C=C(C)C)C[C@@H](C)[C@H]1CC[C@@]2(C)[C@@H]3[C@@H](OC)C=C4[C@@H](CC[C@H](O)C4(C)C)[C@]3(C)CC[C@]12C [KARAVOATE C] | 19.1 | 3.7 | 22 | 0.9 | 5.1
3 | COc1ccc(C(=O)O[C@@H](C=C(C)C)C[C@@H](C)[C@H]2CC[C@@]3(C)[C@@H]4[C@@H](OC)C=C5[C@@H](CC[C@H](O)C5(C)C)[C@]4(C)CC[C@]23C)cc1 [KARAVOATE M] | > 133 | > 43.6 | 0.6 | > 215 | 1.3
4 | CO[C@H]1C=C2[C@@H](CC[C@H](O)C2(C)C)[C@]2(C)CC[C@]3(C)[C@@H]([C@H](C)C[C@@H](O)C=C(C)C)CC[C@@]3(C)[C@H]12 [KARAVELAGENIN C] | 16.7 | 1.6 | 11.2 | 1.4 | 10.4
5 | CCC(=O)O[C@H]1CC[C@@H]2C(=C[C@H](OC)[C@@H]3[C@@]2(C)CC[C@]2(C)[C@@H]([C@H](C)C[C@H](C=C(C)C)OC(=O)CC)CC[C@@]32C)C1(C)C [KARAVOATE D] | > 133 | > 89 | 0.4 | > 350 | 1.5
6 | CO[C@H]1C=C2[C@@H](CC[C@H](O)C2(C)C)[C@]2(C)CC[C@]3(C)[C@@H]([C@H](C)C[C@H](C=C(C)C)OC(=O)c4ccc([N+](=O)[O-])cc4)CC[C@@]3(C)[C@H]12 [KARAVOATE I] | > 133 | > 51.4 | 0.5 | > 296 | 2.6
7 | CO[C@H]1C=C2[C@@H](CC[C@H](OC(=O)c3ccccc3)C2(C)C)[C@]2(C)CC[C@]3(C)[C@@H]([C@H](C)C[C@H](C=C(C)C)OC(=O)c4ccccc4)CC[C@@]3(C)[C@H]12 [KARAVOATE H] | > 133 | > 3.7 | 30.5 | > 4.4 | 36.4
8 | COc1ccc(C(=O)O[C@H]2CC[C@@H]3C(=C[C@H](OC)[C@@H]4[C@@]3(C)CC[C@]3(C)[C@@H]([C@H](C)C[C@H](C=C(C)C)OC(=O)c5ccc(OC)cc5)CC[C@@]43C)C2(C)C)cc1 [KARAVOATE N] | > 133 | > 55.4 | 47.9 | > 2.8 | 2.4
9 | CO[C@H]1C=C2[C@@H](CC[C@H](O)C2(C)C)[C@]2(C)C[C@@H](O)[C@]3(C)[C@@H]([C@H](C)C[C@@H](O)C=C(C)C)CC[C@@]3(C)[C@H]12 [CUCURBALSAMINOL C] | 43.3 | 0.8 | 67.6 | 0.6 | 52.7
10 | CCCC(=O)O[C@@H](C=C(C)C)C[C@@H](C)[C@H]1CC[C@@]2(C)[C@@H]3[C@@H](OC)C=C4[C@@H](CC[C@H](O)C4(C)C)[C@]3(C)CC[C@]12C [KARAVOATE E] | 73.8 | 20.8 | 0.6 | 116 | 3.5
11 | CCCC(=O)O[C@H]1CC[C@@H]2C(=C[C@H](OC)[C@@H]3[C@@]2(C)CC[C@]2(C)[C@@H]([C@H](C)C[C@H](C=C(C)C)OC(=O)CCC)CC[C@@]32C)C1(C)C [KARAVOATE F] | > 133 | > 19.4 | 8.4 | > 15.8 | 6.9
12 | CO[C@H]1C=C2[C@@H](CC[C@H](OC(=O)/C=C/c3ccccc3)C2(C)C)[C@]2(C)CC[C@]3(C)[C@@H]([C@H](C)C[C@H](C=C(C)C)OC(=O)/C=C/c4ccccc4)CC[C@@]3(C)[C@H]12 [KARAVOATE P] | > 133 | > 2 | 56.6 | > 2.4 | 65.2
13 | CO[C@H]1C=C2[C@@H](CC[C@H](O)C2(C)C)[C@]2(C)CC[C@]3(C)[C@@H]([C@H](C)C[C@H](C=C(C)C)OC(C)=O)CC[C@@]3(C)[C@H]12 [KARAVOATE A] | 22.9 | 3.4 | 9.2 | 2.5 | 6.7
14 | CO[C@H]1C=C2[C@@H](CC[C@H](OC(=O)c3ccc(Cl)cc3)C2(C)C)[C@]2(C)CC[C@]3(C)[C@@H]([C@H](C)C[C@H](C=C(C)C)OC(=O)c4ccc(Cl)cc4)CC[C@@]3(C)[C@H]12 [KARAVOATE L] | > 133 | > 5.9 | 66 | > 2 | 22.5
15 | CO[C@H]1C=C2[C@@H](CC[C@H](OC(=O)c3ccc([N+](=O)[O-])cc3)C2(C)C)[C@]2(C)CC[C@]3(C)[C@@H]([C@H](C)C[C@H](C=C(C)C)OC(=O)c4ccc([N+](=O)[O-])cc4)CC[C@@]3(C)[C@H]12 [KARAVOATE J] | > 133 | > 7.2 | 20.7 | > 6.43 | 18.6
16 | CO[C@H]1C=C2[C@@H](CC[C@H](O)C2(C)C)[C@]2(C)CC[C@]3(C)[C@@H]([C@H](C)C[C@H](C=C(C)C)OC(=O)/C=C/c4ccccc4)CC[C@@]3(C)[C@H]12 [KARAVOATE O] | > 133 | > 20.3 | 26.7 | > 5 | 6.6
17 | CO[C@H]1C=C2[C@@H](CC[C@H](O)C2(C)C)[C@]2(C)CC[C@]3(C)[C@@H]([C@H](C)C[C@H](C=C(C)C)OC(=O)c4ccc(Cl)cc4)CC[C@@]3(C)[C@H]12 [KARAVOATE K] | > 133 | > 10 | 23.3 | > 5.7 | 13.3

Source: ChEMBL document CHEMBL1641571, “Karavilagenin C derivatives as antimalarials” (Bioorg Med Chem, 2011)
